We go through six compounds from ChEMBL document CHEMBL3407418, “Fragment-based drug discovery of 2-thiazolidinones as BRD4 inhibitors: 2. Structure-based optimization” (J Med Chem, 2015).

One data set addresses CYP2D6 (Homo sapiens, UniProt P10635). In words: (§1) Inhibition of CYP2D6 in human liver microsomes at 10 uM using dextromethorphan substrate preincubated for 5 mins before NADPH addition and measured after 20 mins post NADPH addition. The data set is classed as ADME. As to conditions: liver microsomes, probe dextromethorphan. The essentials: (§2)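 Human liver microsomes 0.2 mg/mL, 1 mmol NADPH, 100 mmol phosphate pH 7.4, probe cocktail (10 μM midazolam, 100 μM testosterone, 10 μM dextromethorphan, 20 μM diclofenac, 100 μM phenacetin, 100 μM mephenytoin), test compound 10 μM or PBS; organic solvent <1%. 5 min preincubation at 37 °C, NADPH-generating system start, 20 min reaction; inhibition from metabolite formation relative to PBS.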

The target of the next data set is T1, Cytochrome P450 1A2 (Homo sapiens, UniProt P05177).
T1 sequence (P05177 whole entry): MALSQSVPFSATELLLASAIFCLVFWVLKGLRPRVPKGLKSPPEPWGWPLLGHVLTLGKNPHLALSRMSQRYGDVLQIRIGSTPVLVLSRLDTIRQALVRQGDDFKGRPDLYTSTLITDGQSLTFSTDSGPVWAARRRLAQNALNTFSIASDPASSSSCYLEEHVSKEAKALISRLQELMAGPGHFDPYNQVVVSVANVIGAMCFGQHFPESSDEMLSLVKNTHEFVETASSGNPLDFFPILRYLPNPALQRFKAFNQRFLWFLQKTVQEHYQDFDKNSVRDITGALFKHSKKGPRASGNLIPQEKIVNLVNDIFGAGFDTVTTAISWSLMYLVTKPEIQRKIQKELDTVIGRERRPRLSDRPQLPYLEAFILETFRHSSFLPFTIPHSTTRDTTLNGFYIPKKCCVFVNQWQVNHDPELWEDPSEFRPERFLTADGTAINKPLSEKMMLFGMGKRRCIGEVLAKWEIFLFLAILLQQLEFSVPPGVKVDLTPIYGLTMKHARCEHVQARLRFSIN
Briefly: Time dependent inhibition of CYP1A2 in human liver microsomes at 10 uM using phenacetin substrate preincubated for 5 mins before NADPH addition and measured after 20 mins post NADPH addition. The data set is classed as ADME. Background: Microsomes from liver hold many membrane-bound enzymes, among them those of drug oxidation.

Data set [1] addresses T2, Cytochrome P450 2D6 (Homo sapiens, UniProt P10635). Briefly: Time dependent inhibition of CYP2D6 in human liver microsomes at 10 uM using dextromethorphan substrate preincubated for 5 mins before NADPH addition and measured after 20 mins post NADPH addition. The data set is classed as ADME.
In data set [2] the target is Histone acetyltransferase p300 (Homo sapiens) (UniProt Q09472). Briefly: Binding affinity to EP300 (unknown origin) assessed as increase in protein melting temperature at 50 umol by real-time PCR system based thermal shift assay. The method in brief:
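Bromodomain proteins in 10 mmol HEPES pH 7.5, 500 mmol NaCl at 75 μg/mL final; compound at 50 µmol final; SYPRO Orange probe at 1:1000. Four replicates per protein mixture. Melt curve read on a real-time PCR instrument, heating 25 °C to 99 °C at 1 °C/min under continuous fluorescence reading; binding taken as the rise in protein melting temperature.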

A further data set addresses Cytochrome P450 2C19 (Homo sapiens, UniProt P33261). Briefly: Time dependent inhibition of CYP2C19 in human liver microsomes at 10 uM using mephenytoin substrate preincubated for 5 mins before NADPH addition and measured after 20 mins post NADPH addition. The data set is classed as ADME.
A further data set concerns HT-29. Briefly: Growth inhibition of human HT-29 cells after 72 hrs by SRB assay. The data set is classed as functional, cell-based. The note with it: HT-29, 72 h. The method in brief:
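HT-29 cells are grown in McCoy's 5A with 10% FBS at 37 °C, 5% CO2. DMSO stocks (0.01 mol/L) are diluted in normal saline just before use. Cells are treated in triplicate with gradient concentrations for 72 h at 37 °C.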

The target of a further data set is Cytochrome P450 3A4 (Homo sapiens, UniProt P08684). Briefly: Time dependent inhibition of CYP3A4 in human liver microsomes at 10 uM using midazolam substrate preincubated for 5 mins before NADPH addition and measured after 20 mins post NADPH addition. The data set is classed as ADME.
Sequence of Cytochrome P450 3A4 (P08684 whole entry): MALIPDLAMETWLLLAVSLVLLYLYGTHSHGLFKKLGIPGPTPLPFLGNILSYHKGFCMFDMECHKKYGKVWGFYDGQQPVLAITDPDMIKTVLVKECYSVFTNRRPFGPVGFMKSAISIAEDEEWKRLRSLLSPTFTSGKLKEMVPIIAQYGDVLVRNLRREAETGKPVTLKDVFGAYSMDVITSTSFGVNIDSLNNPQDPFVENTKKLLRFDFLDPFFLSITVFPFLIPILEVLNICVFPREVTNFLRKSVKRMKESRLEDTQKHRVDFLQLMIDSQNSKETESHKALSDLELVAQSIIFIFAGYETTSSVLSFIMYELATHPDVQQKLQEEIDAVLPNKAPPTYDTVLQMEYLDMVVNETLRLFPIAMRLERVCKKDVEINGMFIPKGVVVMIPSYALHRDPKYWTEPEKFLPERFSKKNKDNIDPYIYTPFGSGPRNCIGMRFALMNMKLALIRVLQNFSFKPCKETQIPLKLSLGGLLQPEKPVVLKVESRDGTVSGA
Data set [3] can be described thus: Stability in human liver microsomes assessed as clearance at 1 uM pre-incubated for 5 mins followed by NADPH addition and measured after 5 to 30 mins post NADPH addition by LC/MS/MS method. The data set is classed as ADME. The note with it: read-out: CLH. The essentials:
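Human liver microsomes (0.5 mg/mL) preincubated with 1 µM compound for 5 min at 37 °C in 0.1 M phosphate pH 7.4 with 1 mmol EDTA and 5 mmol MgCl2. Started with 1 mmol NADPH; sampled at 0, 5, 10 and 30 min. Quenched with equal volume of cold acetonitrile, vortexed, and centrifuged at 10,000 × g.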

The subject of another data set is MV4-11. In words: Growth inhibition of human MV4-11 cells after 72 hrs by CellTiter-Glo luminescent cell viability assay. The note with it: MV4-11, 72 h.
The target in the next data set is CYP2C19 (Homo sapiens, UniProt P33261). Briefly: Inhibition of CYP2C19 in human liver microsomes at 10 uM using mephenytoin substrate preincubated for 5 mins before NADPH addition and measured after 20 mins post NADPH addition. The data set is classed as ADME. As to conditions: probe mephenytoin. The essentials: as §2
Sequence of CYP2C19 (P33261 whole entry): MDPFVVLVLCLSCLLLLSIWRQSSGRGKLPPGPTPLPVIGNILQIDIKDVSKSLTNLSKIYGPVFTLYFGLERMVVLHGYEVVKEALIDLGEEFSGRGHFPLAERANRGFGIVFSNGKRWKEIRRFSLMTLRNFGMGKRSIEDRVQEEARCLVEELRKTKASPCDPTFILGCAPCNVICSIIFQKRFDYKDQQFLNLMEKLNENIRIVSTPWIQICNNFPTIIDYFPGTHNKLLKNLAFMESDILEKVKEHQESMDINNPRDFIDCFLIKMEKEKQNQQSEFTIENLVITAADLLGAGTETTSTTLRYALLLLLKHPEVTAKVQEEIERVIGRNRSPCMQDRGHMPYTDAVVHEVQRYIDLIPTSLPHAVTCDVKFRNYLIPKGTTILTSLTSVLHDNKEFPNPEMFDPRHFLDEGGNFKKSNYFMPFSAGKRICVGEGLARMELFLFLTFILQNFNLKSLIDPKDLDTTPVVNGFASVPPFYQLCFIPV
The target in data set [4] is T3, Bromodomain-containing protein 4 (Homo sapiens, UniProt O60885). Briefly: Inhibition of BRD4 in human HT-29 cells assessed as reduction in c-myc mRNA expression at 5 uM after 24 hrs by RT-qPCR method. The data set is classed as cell-based. The method in brief: (§3)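 HT-29 cells seeded overnight and exposed to compounds for 24 h; total RNA isolated, reverse-transcribed, and analysed by RT-qPCR with c-myc primers. Relative c-myc mRNA normalised to β-actin and expressed versus untreated control.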
Background: Quantitative PCR measures a nucleic acid by following its amplification.

For data set [5], the target named is T3, Bromodomain-containing protein 4. In words: Inhibition of BRD4 in human HT-29 cells assessed as reduction in c-myc mRNA expression at 0.3125 uM after 24 hrs by RT-qPCR method. The data set is classed as cell-based. The method in brief: as §3
Data set [6] shares this target. Briefly: Inhibition of BRD4 in human HT-29 cells assessed as reduction in c-Myc protein expression at 5 and 10 uM after 24 hrs by Western blotting method. The data set is classed as cell-based. The essentials:
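HT-29 cells seeded overnight, then treated 24 h; lysed in 1×SDS buffer (50 mmol/L Tris-HCl pH 6.8, 100 mmol/L DTT, 2% SDS, 10% glycerol), boiled 10 min. c-Myc immunoblotted with GAPDH loading control, peroxidase secondary antibodies, ECL detection. Repeated three times.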
A general note: Immunoblotting shows a protein as a band on a membrane.

The target is the same in data set [7]. In words: Inhibition of BRD4 in human HT-29 cells assessed as reduction in c-myc mRNA expression at 0.3125 uM to 5 uM uM after 24 hrs by RT-qPCR method. The data set is classed as cell-based. The method in brief:
as §3

Data set [8] has as its target T4, Cytochrome P450 2C9 (Homo sapiens, UniProt P11712). Briefly: Time dependent inhibition of CYP2C9 in human liver microsomes at 10 uM using diclofenac substrate preincubated for 5 mins before NADPH addition and measured after 20 mins post NADPH addition. The data set is classed as ADME.
Data set [9] has as its target T4, Cytochrome P450 2C9. In words: (§4) Inhibition of CYP2C9 in human liver microsomes at 10 uM using diclofenac substrate preincubated for 5 mins before NADPH addition and measured after 20 mins post NADPH addition. The data set is classed as ADME. The note with it: microsomes, 20 min, 10 µM. The method in brief:
as §2

The target of data set [10] is T2, Cytochrome P450 2D6. The data set is described as §1. The note with it: microsomes, 20 min, 10 µM. The data set is classed as ADME. The method in brief: as §2
A further data set concerns the target CYP2C9 (Homo sapiens, UniProt P11712). The description is as §4. The data set is classed as ADME. The note with it: liver microsomes, probe diclofenac. The essentials: as §2

Active and inactive are the calls of the source. The rule behind the calls is not given here.

Sequence of Cytochrome P450 2C19 (P33261 whole entry): as above
T4 sequence (P11712 whole entry): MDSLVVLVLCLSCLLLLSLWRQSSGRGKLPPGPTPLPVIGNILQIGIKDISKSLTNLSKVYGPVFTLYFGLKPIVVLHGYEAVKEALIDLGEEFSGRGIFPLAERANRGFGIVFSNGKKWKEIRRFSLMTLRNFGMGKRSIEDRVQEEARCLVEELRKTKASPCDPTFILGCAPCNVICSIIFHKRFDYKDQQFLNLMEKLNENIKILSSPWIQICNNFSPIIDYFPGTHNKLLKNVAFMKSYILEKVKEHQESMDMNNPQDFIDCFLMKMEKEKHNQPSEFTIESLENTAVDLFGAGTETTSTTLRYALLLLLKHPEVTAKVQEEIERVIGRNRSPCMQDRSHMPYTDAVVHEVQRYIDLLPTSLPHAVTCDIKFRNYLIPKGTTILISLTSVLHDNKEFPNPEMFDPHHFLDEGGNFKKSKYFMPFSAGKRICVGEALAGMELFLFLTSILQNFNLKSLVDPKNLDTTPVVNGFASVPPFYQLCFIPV
Sequence of CYP2C9 (P11712 whole entry): as above
Sequence of CYP2D6 (P10635 whole entry): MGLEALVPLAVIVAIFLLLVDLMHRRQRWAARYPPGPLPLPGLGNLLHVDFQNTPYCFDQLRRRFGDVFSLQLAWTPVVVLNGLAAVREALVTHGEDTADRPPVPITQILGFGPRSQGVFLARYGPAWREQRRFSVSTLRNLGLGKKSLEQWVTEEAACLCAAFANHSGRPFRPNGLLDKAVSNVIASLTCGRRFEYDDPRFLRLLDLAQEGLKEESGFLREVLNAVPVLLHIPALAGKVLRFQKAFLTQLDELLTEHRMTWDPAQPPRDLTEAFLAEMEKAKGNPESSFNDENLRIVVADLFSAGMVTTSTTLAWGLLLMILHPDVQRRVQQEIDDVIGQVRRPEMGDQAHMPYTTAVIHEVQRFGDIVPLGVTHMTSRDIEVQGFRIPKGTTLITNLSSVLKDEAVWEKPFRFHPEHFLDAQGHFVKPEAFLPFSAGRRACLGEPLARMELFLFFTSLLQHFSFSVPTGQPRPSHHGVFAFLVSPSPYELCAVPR
T2 sequence (P10635 whole entry): as above

For orientation: inhibition means how much of the control response was suppressed. One may read the ΔTm as the shift of the melting midpoint relative to a reference. As usually defined, the IC50 is the concentration at which inhibition is half-maximal. Read a low IC50 as higher potency. Take `Cc1c(N)cc(-c2csc(=O)[nH]2)cc1S(=O)(=O)NC1CCCC1`: the inhibition at 20 min, 10 µM against CYP2D6 and at CYP2C19 was 3% in each case. Moreover, the TDI result on Cytochrome P450 1A2, on Cytochrome P450 2D6 [1], on Cytochrome P450 2C19, on Cytochrome P450 3A4 and on Cytochrome P450 2C9 [8] was “Not Active” in each case. In addition, the ΔTm in data set [2] is 0.19 °C. In addition, the figures for the 50% inhibitory concentration (IC50) with HT-29 and with MV4-11 were 860 nM and 184 nM, respectively. The microsomal CLint at 1 µM in data set [3] came out at 66 µL/min/mg. Moreover, the inhibition in data set [4] amounted to 90%. In addition, the inhibition result in data set [5], in data set [6] and in [7] was “Active” each time. The “inhibition (INH)” value on Cytochrome P450 2C9 [9] is given as “Not Active”.

With `Cc1c(Br)cc(-c2csc(=O)[nH]2)cc1S(=O)(=O)NC1CCCC1`, the inhibition at 20 min, 10 µM against CYP2D6 was 39%; at CYP2C19, 28%. In data set [2], the ΔTm is -1.01 °C. Also, the figures for the IC50 in the data set on HT-29 and in the data set on MV4-11 were 5460 nM and 141 nM, respectively. Also, in data set [3], the microsomal CLint at 1 µM was 84 µL/min/mg. Besides, the inhibition in data set [4] is above 60%. The inhibition entry in data set [6] and in data set [7] was “Active” each time. The TDI entry at Cytochrome P450 2C9 [8] is recorded as “Active”. Also, the “inhibition (INH)” value on Cytochrome P450 2C9 [9] is recorded as “Not Active”.

With `COc1ccc(-c2csc(=O)[nH]2)cc1S(=O)(=O)NC1CCCC1`, the “inhibition (INH)” value against Cytochrome P450 2D6 [10] is “Not Active”. Also, the TDI entry at Cytochrome P450 2D6 [1] and at Cytochrome P450 2C19 was “Active” throughout. In [2], the ΔTm is 0.49 °C. The IC50 came to 3930 nM with HT-29 and 547 nM in the data set with MV4-11. Moreover, in [3], the microsomal CLint at 1 µM is 56 µL/min/mg. Also, the inhibition at 20 min, 10 µM against CYP2C19 came out at 26%; against CYP2C9, 10%.

On to `Nc1ccc(-c2csc(=O)[nH]2)cc1S(=O)(=O)NC1CCCC1`, for which the inhibition at 20 min, 10 µM was 18% at CYP2D6, 57% on CYP2C19 and 74% on CYP2C9. Besides, the ΔTm in data set [2] was -0.08 °C. Besides, the values for the IC50 in the data set with HT-29 and in the data set with MV4-11 were 3280 nM and 289 nM, respectively. In addition, the TDI entry on Cytochrome P450 3A4 is “Active”. Moreover, in data set [3], the microsomal CLint at 1 µM amounted to 20 µL/min/mg.

For the compound `O=C(Nc1cc(-c2csc(=O)[nH]2)cc(S(=O)(=O)NC2CCCC2)c1)C1CC1`, the inhibition at 20 min, 10 µM at CYP2D6 worked out at 17%; against CYP2C19, 32%; at CYP2C9, 14%. Further, the TDI entry on Cytochrome P450 1A2, at Cytochrome P450 2D6 [1], on Cytochrome P450 2C19, at Cytochrome P450 3A4 and at Cytochrome P450 2C9 [8] was “Not Active” in each case. The ΔTm in data set [2] is -0.54 °C. Moreover, the IC50 is 5690 nM in the data set on HT-29 and 228 nM in the data set with MV4-11. Also, in data set [3], the microsomal CLint at 1 µM was 74 µL/min/mg. Further, in [4], the inhibition is above 60%. The inhibition entry in data set [6] and in data set [7] was “Active” throughout.

For the compound `Cc1ccc(-c2csc(=O)[nH]2)cc1S(=O)(=O)NC1CCCC1`, the inhibition at 20 min, 10 µM on CYP2D6 was 27%; on CYP2C19, 45%. For the same compound, the ΔTm in data set [2] was -0.17 °C. Moreover, the TDI result at Cytochrome P450 2C19 and at Cytochrome P450 2C9 [8] was “Active” throughout. The IC50 in the data set on HT-29 was 3950 nM; in the data set on MV4-11, 459 nM. The microsomal CLint at 1 µM in data set [3] came to 128 µL/min/mg. Moreover, the “inhibition (INH)” value against Cytochrome P450 2C9 [9] is given as “Not Active”.
